# Reference: ChEMBL document CHEMBL4229360, “Antimalarial agents against both sexual and asexual parasites stages: structure-activity relationships and biological studies of the Malaria Box compound 1-[5-(4-bromo-2-chlorophenyl)furan-2-yl]-N-[(piperidin-4-yl)methyl]methanamine (MMV019918) and analogues” (Eur J Med Chem, 2018)
# What was measured:
# [1] = Cardiotoxicity in Langendorff perfused Wistar rat heart assessed as QTc interval time at 1 uM by electrocardiography (reference value: 76.45 to 80.07 milliseconds); format: toxicity, tissue-based
# Plasmodium falciparum [2] = assay: Antiplasmodial activity against chloroquine-sensitive Plasmodium falciparum D10 after 72 hrs by lactate dehydrogenase assay; format: functional, organism-based; settings: D10, 72 h
# In short: (§1)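 Asynchronous blood-stage cultures at 1–1.5% parasitemia and 1% final hematocrit in human A+ RBCs, RPMI 1640 with 1% AlbuMax, hypoxanthine, HEPES and glutamine. Serial dilutions from DMSO stocks, final DMSO <1%. Incubated 72 h at 37 °C under 1% O₂/5% CO₂. IC50 is the mean of ≥3 experiments in duplicate.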
# Plasmodium falciparum [3] = assay: Antiplasmodial activity against Plasmodium falciparum asexual stage forms; format: functional, organism-based
# [4] = Cardiotoxicity in Langendorff perfused Wistar rat heart assessed as cycle length interval time at 1 uM by electrocardiography (reference value: 217.15 to 242.23 milliseconds); format: toxicity, tissue-based
# [5] = biological target: T1, Phosphoethanolamine N-methyltransferase (Plasmodium falciparum) (UniProt Q8IDQ9); assay: Inhibition of plasmodium falciparum phosphoethanolamine N-methyltransferase expressed in Escherichia coli assessed as remaining enzyme activity at 100 uM using phosphoethanolamine as substrate and [methyl-14C] SAM by radiochemical assay
# T1 sequence (whole entry): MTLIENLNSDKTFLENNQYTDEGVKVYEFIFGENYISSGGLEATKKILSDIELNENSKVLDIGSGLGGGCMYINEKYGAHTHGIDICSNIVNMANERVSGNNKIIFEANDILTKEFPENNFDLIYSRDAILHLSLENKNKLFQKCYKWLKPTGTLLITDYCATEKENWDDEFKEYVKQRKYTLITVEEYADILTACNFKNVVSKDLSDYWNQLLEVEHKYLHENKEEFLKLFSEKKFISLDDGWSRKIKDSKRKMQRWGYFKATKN
# In short: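 Recombinant PfPMT purified from E. coli, 2 μg per 100 μL reaction. Buffer 0.1 M HEPES-KOH pH 8.0, 2 mM Na2EDTA, 10% glycerol, 5% DMSO, with 30 μM SAM (100 nCi [methyl-14C]SAM) and 55 μM phosphoethanolamine; radiochemical read-out.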
# [6] = Cardiotoxicity in Langendorff perfused Wistar rat heart assessed as cycle length interval time at 3 uM by electrocardiography (reference value: 217.15 to 242.23 milliseconds); format: toxicity, tissue-based
# [7] = Cardiotoxicity in Langendorff perfused Wistar rat heart assessed as reduction of left ventricular pressure; format: toxicity, tissue-based
# [8] = Cardiotoxicity in Langendorff perfused Wistar rat heart assessed as frequency of heart rate at 1 uM by electrocardiography (reference value: 247.05 to 275.90 bpm); format: toxicity, tissue-based
# [9] = Cardiotoxicity in Langendorff perfused Wistar rat heart assessed as PQ interval time at 10 uM by electrocardiography (reference value: 41.13 to 42.63 milliseconds); format: toxicity, tissue-based
# Plasmodium falciparum [10] = assay: Antiplasmodial activity against chloroquine-resistant Plasmodium falciparum W2 after 72 hrs by lactate dehydrogenase assay; format: functional, organism-based; settings: W2, 72 h; in short: as §1
# [11] = Cardiotoxicity in Langendorff perfused Wistar rat heart assessed as PQ interval time at 0.1 uM by electrocardiography (reference value: 41.13 to 42.63 milliseconds); format: toxicity, tissue-based
# [12] = Cardiotoxicity in Langendorff perfused Wistar rat heart assessed as PQ interval time at 3 uM by electrocardiography (reference value: 41.13 to 42.63 milliseconds); format: toxicity, tissue-based
# Plasmodium falciparum [13] = assay: Antiplasmodial activity against gametocytes of Plasmodium falciparum NF54 infected in Anopheles stephensi mosquitoes after 24 hrs by standard membrane feeding assay; format: functional, organism-based; settings: NF54, 24 h
# [14] = Cardiotoxicity in Langendorff perfused Wistar rat heart assessed as PQ interval time at 1 uM by electrocardiography (reference value: 41.13 to 42.63 milliseconds); format: toxicity, tissue-based
# [15] = Cardiotoxicity in Langendorff perfused Wistar rat heart assessed as cycle length interval time at 0.1 uM by electrocardiography (reference value: 217.15 to 242.23 milliseconds); format: toxicity, tissue-based
# [16] = Cardiotoxicity in Langendorff perfused Wistar rat heart assessed as QRS interval time at 10 uM by electrocardiography (reference value: 13.31 to 14.35 milliseconds); format: toxicity, tissue-based
# [17] = Cardiotoxicity in Langendorff perfused Wistar rat heart assessed as QRS interval time at 3 uM by electrocardiography (reference value: 13.31 to 14.35 milliseconds); format: toxicity, tissue-based
# hERG (KCNH2) = hERG (KCNH2) (Homo sapiens, UniProt Q12809); assay: Inhibition of human ERG at 50 uM
# Plasmodium falciparum [18] = assay: Gametocytocidal activity against Plasmodium falciparum 3D7 elo1-pfs16-CBG99 late-stage (4 to 5) gametocytes assessed as inhibition of parasite viability after 72 hrs by luciferase reporter assay; format: functional, organism-based; settings: 3D7 elo1-pfs16-CBG99, 72 h
# In short: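 Transgenic 3D7elo1-pfs16-CBG99 gametocytes express CBG99 luciferase from the pfs16 promoter. Stage IV–V gametocytes (Giemsa-checked) were exposed at day 8–10 after NAG addition to serial dilutions in complete medium for 72 h. Samples at 2% haematocrit were then mixed 1:1 with D-luciferin (1 mM, pH 5.5 citrate) for 10 min and luminescence was read. IC50 came from non-linear regression, mean of ≥3 experiments in duplicate.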
# [19] = Cardiotoxicity in Langendorff perfused Wistar rat heart assessed as frequency of heart rate at 3 uM by electrocardiography (reference value: 247.05 to 275.90 bpm); format: toxicity, tissue-based
# [20] = Cardiotoxicity in Langendorff perfused Wistar rat heart assessed as frequency of heart rate at 0.1 uM by electrocardiography (reference value: 247.05 to 275.90 bpm); format: toxicity, tissue-based
# [21] = Cardiotoxicity in Langendorff perfused Wistar rat heart assessed as QTc interval time at 3 uM by electrocardiography (reference value: 76.45 to 80.07 milliseconds); format: toxicity, tissue-based
# Plasmodium falciparum [22] = assay: Gametocytocidal activity against Plasmodium falciparum late stage gametocytes; format: functional, organism-based
# [23] = Cardiotoxicity in Langendorff perfused Wistar rat heart assessed as frequency of heart rate at 10 uM by electrocardiography (reference value: 247.05 to 275.90 bpm); format: toxicity, tissue-based
# [24] = biological target: Voltage-dependent L-type calcium channel subunit alpha-1C (Rattus norvegicus, UniProt P22002); assay: Inhibition of CaV1.2 channel in rat tail artery myocytes assessed as reduction in Ba2+ current at -50 mV holding potential by whole-cell patch-clamp assay; format: cell-based; settings: rat
# In short: (§2)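 Freshly isolated rat tail artery smooth muscle cells (collagenase digestion), whole-cell patch clamp at 20–22 °C. External solution: 5 mM Ba2+, 30 mM TEA; Cs+-based internal solution, pH 7.4. Currents from 250-ms pulses to 0 mV from Vh −50 mV at 0.067 Hz, after 7–10 min stabilisation. Leak corrected with 10 μM nifedipine. Peak current as % of control; n = 3–6 cells from ≥3 animals.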
# [25] = Cardiotoxicity in Langendorff perfused Wistar rat heart assessed as QTc interval time at 0.1 uM by electrocardiography (reference value: 76.45 to 80.07 milliseconds); format: toxicity, tissue-based
# [26] = Cardiotoxicity in Langendorff perfused Wistar rat heart assessed as QTc interval time at 10 uM by electrocardiography (reference value: 76.45 to 80.07 milliseconds); format: toxicity, tissue-based
# [27] = Cardiotoxicity in Langendorff perfused Wistar rat heart assessed as QRS interval time at 0.1 uM by electrocardiography (reference value: 13.31 to 14.35 milliseconds); format: toxicity, tissue-based
# CaV1.2 channel = CaV1.2 channel (Rattus norvegicus, UniProt P22002); assay: Inhibition of CaV1.2 channel in rat tail artery myocytes assessed as reduction in Ba2+ current at 10 uM at -50 mV holding potential by whole-cell patch-clamp assay; format: cell-based; in short: as §2
# [28] = Cardiotoxicity in Langendorff perfused Wistar rat heart assessed as coronary perfusion pressure at 0.1 to 10 uM; format: toxicity, tissue-based
# [29] = Cardiotoxicity in Langendorff perfused Wistar rat heart assessed as cycle length interval time at 10 uM by electrocardiography (reference value: 217.15 to 242.23 milliseconds); format: toxicity, tissue-based
# [30] = Cardiotoxicity in Langendorff perfused Wistar rat heart assessed as QRS interval time at 1 uM by electrocardiography (reference value: 13.31 to 14.35 milliseconds); format: toxicity, tissue-based
# Plasmodium falciparum [31] = assay: Antiplasmodial activity against Plasmodium falciparum sexual stage forms; format: functional, organism-based
# Chain of hERG (KCNH2) (Q12809 whole entry): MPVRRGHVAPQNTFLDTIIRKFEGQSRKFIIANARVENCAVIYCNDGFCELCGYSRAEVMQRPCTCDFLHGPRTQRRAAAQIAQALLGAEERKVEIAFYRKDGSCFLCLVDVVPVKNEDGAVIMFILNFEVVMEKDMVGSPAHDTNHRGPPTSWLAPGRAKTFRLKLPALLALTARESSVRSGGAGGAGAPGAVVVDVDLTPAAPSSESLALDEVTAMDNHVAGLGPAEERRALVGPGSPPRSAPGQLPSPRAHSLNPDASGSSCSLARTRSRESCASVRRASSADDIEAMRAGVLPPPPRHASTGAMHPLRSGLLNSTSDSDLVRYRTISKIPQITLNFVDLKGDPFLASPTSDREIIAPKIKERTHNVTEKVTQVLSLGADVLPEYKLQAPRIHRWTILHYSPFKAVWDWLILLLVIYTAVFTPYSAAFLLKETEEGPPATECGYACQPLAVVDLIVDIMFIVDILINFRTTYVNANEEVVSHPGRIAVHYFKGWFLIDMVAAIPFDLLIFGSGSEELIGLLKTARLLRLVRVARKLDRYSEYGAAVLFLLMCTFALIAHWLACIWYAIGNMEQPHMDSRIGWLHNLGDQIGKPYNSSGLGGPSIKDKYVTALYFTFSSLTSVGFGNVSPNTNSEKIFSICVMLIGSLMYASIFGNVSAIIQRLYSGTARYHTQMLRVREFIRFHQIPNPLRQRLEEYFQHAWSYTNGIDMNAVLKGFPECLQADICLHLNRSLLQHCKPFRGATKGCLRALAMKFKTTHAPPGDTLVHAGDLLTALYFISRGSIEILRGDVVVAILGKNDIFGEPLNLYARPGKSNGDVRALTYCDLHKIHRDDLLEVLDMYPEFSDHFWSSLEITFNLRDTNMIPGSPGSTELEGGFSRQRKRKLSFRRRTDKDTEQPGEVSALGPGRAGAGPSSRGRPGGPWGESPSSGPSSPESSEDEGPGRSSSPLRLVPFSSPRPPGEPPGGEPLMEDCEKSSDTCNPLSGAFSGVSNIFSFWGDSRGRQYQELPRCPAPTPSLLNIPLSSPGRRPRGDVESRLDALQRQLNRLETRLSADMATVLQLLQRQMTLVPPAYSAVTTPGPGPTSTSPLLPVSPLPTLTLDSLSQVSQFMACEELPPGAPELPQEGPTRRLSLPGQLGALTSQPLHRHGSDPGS
# Chain of CaV1.2 channel (P22002 whole entry, the tested form may be a part): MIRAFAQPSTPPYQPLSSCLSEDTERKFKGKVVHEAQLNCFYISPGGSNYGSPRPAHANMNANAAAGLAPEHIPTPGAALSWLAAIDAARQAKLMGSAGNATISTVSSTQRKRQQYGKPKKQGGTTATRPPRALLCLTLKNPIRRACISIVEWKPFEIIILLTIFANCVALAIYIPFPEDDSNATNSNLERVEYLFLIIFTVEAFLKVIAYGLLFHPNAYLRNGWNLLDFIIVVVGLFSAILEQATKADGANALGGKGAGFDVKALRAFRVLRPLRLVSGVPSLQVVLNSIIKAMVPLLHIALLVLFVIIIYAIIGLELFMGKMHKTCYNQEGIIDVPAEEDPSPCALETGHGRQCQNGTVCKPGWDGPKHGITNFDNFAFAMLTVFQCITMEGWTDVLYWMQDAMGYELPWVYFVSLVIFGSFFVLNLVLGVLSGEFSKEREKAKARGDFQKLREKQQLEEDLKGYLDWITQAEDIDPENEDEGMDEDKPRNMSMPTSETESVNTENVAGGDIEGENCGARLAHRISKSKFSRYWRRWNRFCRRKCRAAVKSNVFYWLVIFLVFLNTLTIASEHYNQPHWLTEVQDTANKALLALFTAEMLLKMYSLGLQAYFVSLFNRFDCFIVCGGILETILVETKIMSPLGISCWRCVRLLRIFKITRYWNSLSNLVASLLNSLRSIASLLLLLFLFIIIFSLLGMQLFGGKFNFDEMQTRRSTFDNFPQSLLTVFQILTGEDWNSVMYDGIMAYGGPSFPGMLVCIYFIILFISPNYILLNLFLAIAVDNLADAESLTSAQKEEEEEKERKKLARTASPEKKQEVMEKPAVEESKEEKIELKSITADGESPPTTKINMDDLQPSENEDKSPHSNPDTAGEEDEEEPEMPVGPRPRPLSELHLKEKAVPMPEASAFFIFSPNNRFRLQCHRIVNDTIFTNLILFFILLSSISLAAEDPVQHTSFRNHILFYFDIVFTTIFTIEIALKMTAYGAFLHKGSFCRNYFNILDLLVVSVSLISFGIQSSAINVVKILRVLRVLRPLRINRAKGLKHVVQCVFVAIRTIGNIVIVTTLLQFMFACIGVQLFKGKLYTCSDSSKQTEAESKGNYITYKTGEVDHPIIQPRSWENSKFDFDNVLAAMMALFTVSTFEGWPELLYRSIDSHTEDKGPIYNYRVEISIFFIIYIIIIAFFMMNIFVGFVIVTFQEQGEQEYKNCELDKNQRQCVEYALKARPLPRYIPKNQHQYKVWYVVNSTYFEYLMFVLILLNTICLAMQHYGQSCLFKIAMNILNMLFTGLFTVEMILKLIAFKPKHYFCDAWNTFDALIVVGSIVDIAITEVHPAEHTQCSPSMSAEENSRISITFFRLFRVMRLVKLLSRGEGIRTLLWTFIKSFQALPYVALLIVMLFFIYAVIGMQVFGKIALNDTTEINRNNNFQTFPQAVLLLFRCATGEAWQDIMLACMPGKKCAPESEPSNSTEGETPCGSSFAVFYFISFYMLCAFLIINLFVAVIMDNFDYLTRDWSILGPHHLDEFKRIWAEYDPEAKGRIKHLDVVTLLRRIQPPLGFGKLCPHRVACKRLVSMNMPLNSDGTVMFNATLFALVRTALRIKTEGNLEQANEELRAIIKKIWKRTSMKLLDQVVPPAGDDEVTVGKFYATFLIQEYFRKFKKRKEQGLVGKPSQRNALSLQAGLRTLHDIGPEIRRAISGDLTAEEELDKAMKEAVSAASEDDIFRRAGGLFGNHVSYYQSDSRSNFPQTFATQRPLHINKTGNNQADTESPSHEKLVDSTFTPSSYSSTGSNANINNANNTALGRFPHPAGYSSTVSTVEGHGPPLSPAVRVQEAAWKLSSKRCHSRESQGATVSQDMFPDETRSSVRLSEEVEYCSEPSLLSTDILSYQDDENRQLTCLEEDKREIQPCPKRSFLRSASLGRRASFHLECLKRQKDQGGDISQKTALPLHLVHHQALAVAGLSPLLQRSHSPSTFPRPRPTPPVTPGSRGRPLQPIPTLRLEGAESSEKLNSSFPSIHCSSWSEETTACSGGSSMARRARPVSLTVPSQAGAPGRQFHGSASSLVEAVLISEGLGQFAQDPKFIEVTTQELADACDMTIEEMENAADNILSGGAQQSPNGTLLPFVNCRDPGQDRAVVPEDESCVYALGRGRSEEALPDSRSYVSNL
# Chain of Voltage-dependent L-type calcium channel subunit alpha-1C (P22002 whole entry): as the sequence (P22002 whole entry, the tested form may be a part) above
smiles,measurement,setting,value
Clc1cc(Br)ccc1-c1ccc(CNCC2CCNCC2)o1,Time,[1],80.93 ms
same,IC50,Plasmodium falciparum [2],770 nM
same,IC50,Plasmodium falciparum [3],< 1000 nM
same,Time,[4],232.48 ms
same,Activity,[5],92%
same,Time,[6],233.9 ms
same,Activity,[7],Dose-dependent effect
same,Activity,[8],258.35 bpm
same,Time,[9],67.5 ms
same,IC50,Plasmodium falciparum [10],2300 nM
same,Time,[11],42.29 ms
same,Time,[12],47.9 ms
same,EC50,Plasmodium falciparum [13],70 nM
same,Time,[14],42.5 ms
same,Time,[15],235.08 ms
same,Time,[16],23.75 ms
same,Time,[17],17.46 ms
same,inhibition at 50 µM,hERG (KCNH2),83%
same,IC50,Plasmodium falciparum [18],1200 nM
same,Activity,[19],257.71 bpm
same,Activity,[20],256.15 bpm
same,Time,[21],82.1 ms
same,IC50,Plasmodium falciparum [22],< 1000 nM
same,Activity,[23],222.74 bpm
same,inhibition (INH),[24],Dose-dependent effect
same,Time,[25],81.51 ms
same,Time,[26],80.99 ms
same,Time,[27],14.25 ms
same,inhibition at 10 µM,CaV1.2 channel,57%
same,Activity,[28],Non-Toxic
same,Time,[29],272.57 ms
same,Time,[30],15.8 ms
same,IC50,Plasmodium falciparum [31],< 1000 nM
